The source made the active and inactive calls.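 How the source made its calls: active means at least 50% ABHD10 inhibition in mouse heart after 25 mg/kg, and no other enzyme inhibited 50% at any dose; inactive means the rest.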
Key:
[1] = molecular target: Palmitoyl-protein thioesterase ABHD10, mitochondrial (Mus musculus) (UniProt Q6PE15); assay: ABHD10 inhibition in dosed mice, late-stage follow-up, in vivo study for PME-1 inhibitor project, gel-based competitive ABPP, fluorescence, mouse heart (AID 602485); conditions: C57BL/6 mice i.p., heart proteome, FP-Rh gel ABPP, stronger effect = higher value
Outline: (§1)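 System: C57BL/6 mouse heart soluble proteome / Reagent: FP-Rh activity-based probe, 1 µM final / Timing: 6 h in vivo exposure, probe labelling 30 min at 25 °C / Signal: in-gel fluorescence after SDS-PAGE / Controls: vehicle-dosed mice as high control, blank gel background as low / Replication: n of 1 per dose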

[2] = as above; conditions: C57BL/6 mice i.p., heart proteome, FP-Rh gel ABPP; anti-targets at any tested dose
Outline: as §1

Sequence of Palmitoyl-protein thioesterase ABHD10, mitochondrial (Mus musculus) (Q6PE15 whole entry, looked up): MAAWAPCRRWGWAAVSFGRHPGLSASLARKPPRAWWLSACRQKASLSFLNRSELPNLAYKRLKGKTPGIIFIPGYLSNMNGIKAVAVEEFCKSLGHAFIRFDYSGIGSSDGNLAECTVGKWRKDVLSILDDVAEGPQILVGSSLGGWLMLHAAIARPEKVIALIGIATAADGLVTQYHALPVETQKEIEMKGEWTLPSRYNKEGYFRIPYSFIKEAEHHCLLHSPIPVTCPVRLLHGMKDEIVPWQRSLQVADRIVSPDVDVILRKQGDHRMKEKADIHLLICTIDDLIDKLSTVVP

CC[C@@]1(c2ccc(C)cc2)C(=O)N(C(=O)OC(C)C)N1C(=O)OC(C)C
inhibition [1]: 99% | inhibition ([1]; inhibition at 6 mg/kg): 10% | inhibition ([1]; inhibition at 13 mg/kg): 60% | outcome [2]: inactive

Source: PubChem BioAssay AID602485 (The Scripps Research Institute Molecular Screening Center, 2012)
